From ChEMBL document CHEMBL2163247, “Multitargeted drug development: Discovery and profiling of dihydroxy substituted 1-aza-9-oxafluorenes as lead compounds targeting Alzheimer disease relevant kinases” (Bioorg Med Chem Lett, 2012)
Calls of active or inactive are those of the source. No cut-off for these calls is given here.

Tests used:
[1] = biological target: Cyclin-dependent kinase 1/cyclin B1 (Homo sapiens, UniProt P06493); assay: Inhibition of CDK1/Cyclin B; assay type: protein-complex assay
Method in brief: (§1)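 Ki values were calculated from measured IC50 values of kinase inhibition.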

[2] = biological target: Glycogen synthase kinase-3 beta (Homo sapiens, UniProt P49841); assay: Inhibition of GSK3beta; method in brief: as §1
[3] = biological target: Cyclin-dependent kinase 5/CDK5 activator 1 (Homo sapiens, UniProt Q00535); assay: Inhibition of CDK5/p25; assay type: protein-complex assay; method in brief: as §1
[4] = Inhibition of CDK4/Cyclin D; method in brief: as §1
[5] = biological target: Cyclin-dependent kinase 2/cyclin E (Homo sapiens, UniProt P24941); assay: Inhibition of CDK2/Cyclin E; assay type: protein-complex assay; method in brief: as §1
N2a [6] = assay: Cytotoxicity against mouse N2A cells up to 90 uM by MTT assay; assay type: cell-based
Method in brief: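 N2A cells were treated at up to 90 µM. MTT was added in triplicate to a final 1 mg/mL for 2 h. Medium was removed, formazan taken up in DMSO plus glycine buffer (0.1 M glycine, pH 10.5, 0.1 M NaCl), and absorbance read at 550 nm. Cells lysed with 1% Triton X-100 set 100% death; untreated cells served as reference.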

[7] = biological target: T1, Protein kinase C iota type (Homo sapiens, UniProt P41743); assay: Inhibition of PKCiota
T1 sequence (P41743 whole entry): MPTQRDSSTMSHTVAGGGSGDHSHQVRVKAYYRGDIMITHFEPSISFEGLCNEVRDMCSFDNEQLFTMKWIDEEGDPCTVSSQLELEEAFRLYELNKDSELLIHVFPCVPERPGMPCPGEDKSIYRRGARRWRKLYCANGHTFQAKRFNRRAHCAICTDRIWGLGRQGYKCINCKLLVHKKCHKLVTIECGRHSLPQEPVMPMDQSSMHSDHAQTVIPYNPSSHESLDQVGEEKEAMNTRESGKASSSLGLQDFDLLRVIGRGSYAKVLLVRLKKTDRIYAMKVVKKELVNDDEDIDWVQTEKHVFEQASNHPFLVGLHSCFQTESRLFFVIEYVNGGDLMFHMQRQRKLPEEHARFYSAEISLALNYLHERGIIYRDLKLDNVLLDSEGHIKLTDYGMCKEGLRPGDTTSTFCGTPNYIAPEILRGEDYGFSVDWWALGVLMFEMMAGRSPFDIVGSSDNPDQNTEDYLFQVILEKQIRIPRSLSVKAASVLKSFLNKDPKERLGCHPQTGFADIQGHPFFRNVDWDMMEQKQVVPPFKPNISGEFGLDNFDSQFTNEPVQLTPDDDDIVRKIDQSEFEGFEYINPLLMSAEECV

N2a [8] = assay: Cytotoxicity against mouse N2A cells up to 90 uM by LDH assay; assay type: cell-based
Method in brief: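 Membrane integrity in N2A cells was read as extracellular lactate dehydrogenase activity, at compound concentrations up to 90 µM. Absorbance was read at 492 nm 20 min after adding the reagent mixture and compared with compound-free cells.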

[9] = biological target: Glycogen synthase kinase-3 beta (Mus musculus) (UniProt Q9WV60); assay: Inhibition of GSK3beta-mediated Tau S202/T205 phosphorylation in mouse N2A cells at 2.6 to 24 uM after 16 hrs by immunoblot analysis; assay type: cell-based
Method in brief: (§2)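 Mouse N2A cells stably transfected with a 3-repeat tau construct were grown 24 h in DMEM/HAMs F-12 (pH 7.4), 5% FBS, 2 mM L-glutamine and gentamicin (37 °C, 5% CO2). They were then exposed 16 h to inhibitor diluted from a 25 mM DMSO stock (final DMSO ≤0.4%, also in controls). Lysate proteins were run on 8% SDS–PAGE, blotted to PVDF, and probed for phospho-Ser202/Thr205 tau.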

[10] = biological target: Cdk5-Cdk5r1 complex (Mus musculus) (UniProt P49615+P61809); assay: Inhibition of CDK5/p25-mediated Tau S202/T205 phosphorylation in mouse N2A cells at 2.6 to 24 uM after 16 hrs by immunoblot analysis; assay type: cell-based; method in brief: as §2
[11] = biological target: T2, Protein kinase C epsilon type (Homo sapiens, UniProt Q02156); assay: Inhibition of PKCepsilon
T2 sequence (Q02156 whole entry): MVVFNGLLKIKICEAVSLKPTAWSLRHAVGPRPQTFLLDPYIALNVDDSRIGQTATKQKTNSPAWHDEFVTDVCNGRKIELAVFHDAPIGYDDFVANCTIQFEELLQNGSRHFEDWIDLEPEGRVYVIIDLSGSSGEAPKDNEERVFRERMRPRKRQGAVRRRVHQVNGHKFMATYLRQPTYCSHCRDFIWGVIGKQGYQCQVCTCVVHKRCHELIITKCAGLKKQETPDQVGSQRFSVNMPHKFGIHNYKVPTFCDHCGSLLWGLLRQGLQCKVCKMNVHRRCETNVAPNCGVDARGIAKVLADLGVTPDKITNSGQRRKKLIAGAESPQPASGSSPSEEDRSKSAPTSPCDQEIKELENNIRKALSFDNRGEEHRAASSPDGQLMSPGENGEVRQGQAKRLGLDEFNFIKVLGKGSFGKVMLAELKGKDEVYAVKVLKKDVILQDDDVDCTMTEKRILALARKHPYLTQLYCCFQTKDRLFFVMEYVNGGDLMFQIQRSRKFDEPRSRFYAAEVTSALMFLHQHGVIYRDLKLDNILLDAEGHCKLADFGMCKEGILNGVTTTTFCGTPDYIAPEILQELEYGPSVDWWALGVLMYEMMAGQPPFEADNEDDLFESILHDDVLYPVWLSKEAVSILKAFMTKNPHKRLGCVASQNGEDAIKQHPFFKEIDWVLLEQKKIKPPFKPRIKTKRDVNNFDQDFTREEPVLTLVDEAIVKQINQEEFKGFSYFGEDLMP

Wee1-like protein kinase = Wee1-like protein kinase (Homo sapiens, UniProt P30291); assay: Inhibition of WEE1
Angiopoietin-1 receptor = Angiopoietin-1 receptor (Homo sapiens, UniProt Q02763); assay: Inhibition of TIE2
[12] = biological target: Receptor tyrosine-protein kinase erbB-2 (Homo sapiens, UniProt P04626); assay: Inhibition of ERBB2
[13] = biological target: Casein kinase I isoform alpha (Homo sapiens, UniProt P48729); assay: Inhibition of Ck1alpha1
CDK6/cyclin D1 = CDK6/cyclin D1 (Homo sapiens, UniProt Q00534); assay: Inhibition of CDK6/Cyclin D1; assay type: protein-complex assay
[14] = biological target: Protein kinase C gamma type (Homo sapiens, UniProt P05129); assay: Inhibition of PKCgamma
[15] = biological target: Vascular endothelial growth factor receptor 2 (Homo sapiens, UniProt P35968); assay: Inhibition of VEGFR2
[16] = biological target: Protein kinase C alpha type (Homo sapiens, UniProt P17252); assay: Inhibition of PKCalpha

Chain of Glycogen synthase kinase-3 beta (P49841 whole entry): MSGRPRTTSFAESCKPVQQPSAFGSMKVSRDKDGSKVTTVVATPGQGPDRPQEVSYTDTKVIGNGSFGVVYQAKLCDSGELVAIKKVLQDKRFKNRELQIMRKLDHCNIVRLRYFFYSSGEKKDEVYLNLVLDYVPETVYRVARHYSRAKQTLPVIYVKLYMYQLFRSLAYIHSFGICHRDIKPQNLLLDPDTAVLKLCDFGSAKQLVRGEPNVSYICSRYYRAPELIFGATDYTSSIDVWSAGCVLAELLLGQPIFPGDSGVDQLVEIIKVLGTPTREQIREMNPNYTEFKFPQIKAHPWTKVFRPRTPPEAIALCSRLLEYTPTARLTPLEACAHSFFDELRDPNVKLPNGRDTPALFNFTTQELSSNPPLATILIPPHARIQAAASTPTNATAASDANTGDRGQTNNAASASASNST
Chain of Cyclin-dependent kinase 1/cyclin B1 (P06493 whole entry): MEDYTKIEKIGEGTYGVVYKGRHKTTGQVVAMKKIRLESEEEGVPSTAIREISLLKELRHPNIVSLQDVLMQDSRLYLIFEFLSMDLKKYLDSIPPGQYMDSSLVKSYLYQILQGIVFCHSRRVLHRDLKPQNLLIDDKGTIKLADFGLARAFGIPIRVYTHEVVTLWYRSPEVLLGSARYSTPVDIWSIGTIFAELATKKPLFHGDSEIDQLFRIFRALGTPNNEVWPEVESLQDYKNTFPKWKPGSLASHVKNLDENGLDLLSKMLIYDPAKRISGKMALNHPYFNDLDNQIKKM
Chain of Cyclin-dependent kinase 1/cyclin B1 (P14635 whole entry, further chain): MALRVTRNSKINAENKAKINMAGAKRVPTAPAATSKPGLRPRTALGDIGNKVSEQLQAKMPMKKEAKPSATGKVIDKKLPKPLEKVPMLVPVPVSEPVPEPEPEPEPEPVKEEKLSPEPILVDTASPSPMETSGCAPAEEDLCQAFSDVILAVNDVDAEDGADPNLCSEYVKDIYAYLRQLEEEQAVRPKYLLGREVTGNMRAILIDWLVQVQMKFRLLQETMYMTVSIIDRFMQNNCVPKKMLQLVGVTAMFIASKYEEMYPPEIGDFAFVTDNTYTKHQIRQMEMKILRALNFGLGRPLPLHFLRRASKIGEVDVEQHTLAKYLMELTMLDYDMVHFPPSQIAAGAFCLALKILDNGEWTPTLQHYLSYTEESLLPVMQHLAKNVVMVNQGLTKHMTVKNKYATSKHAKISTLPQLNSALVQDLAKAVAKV
Chain of Cyclin-dependent kinase 5/CDK5 activator 1 (Q00535 whole entry): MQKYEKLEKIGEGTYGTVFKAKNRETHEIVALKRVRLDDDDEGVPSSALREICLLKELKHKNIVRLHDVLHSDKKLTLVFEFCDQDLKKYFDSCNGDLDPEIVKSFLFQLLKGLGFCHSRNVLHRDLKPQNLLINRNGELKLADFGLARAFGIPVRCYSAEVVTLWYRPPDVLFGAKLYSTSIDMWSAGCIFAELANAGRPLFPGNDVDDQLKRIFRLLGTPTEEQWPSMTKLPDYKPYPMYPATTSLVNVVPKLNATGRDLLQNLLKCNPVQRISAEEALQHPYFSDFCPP
Chain of Cyclin-dependent kinase 5/CDK5 activator 1 (Q15078 whole entry, further chain): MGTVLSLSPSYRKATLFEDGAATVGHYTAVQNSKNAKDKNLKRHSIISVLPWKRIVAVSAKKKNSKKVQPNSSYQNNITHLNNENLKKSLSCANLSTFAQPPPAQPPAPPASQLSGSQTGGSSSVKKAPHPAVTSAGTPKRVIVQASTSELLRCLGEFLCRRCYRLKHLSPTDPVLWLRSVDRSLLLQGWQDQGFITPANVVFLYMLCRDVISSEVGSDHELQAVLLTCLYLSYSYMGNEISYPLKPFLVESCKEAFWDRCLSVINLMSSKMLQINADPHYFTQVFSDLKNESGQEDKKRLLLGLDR
Chain of Vascular endothelial growth factor receptor 2 (P35968 whole entry): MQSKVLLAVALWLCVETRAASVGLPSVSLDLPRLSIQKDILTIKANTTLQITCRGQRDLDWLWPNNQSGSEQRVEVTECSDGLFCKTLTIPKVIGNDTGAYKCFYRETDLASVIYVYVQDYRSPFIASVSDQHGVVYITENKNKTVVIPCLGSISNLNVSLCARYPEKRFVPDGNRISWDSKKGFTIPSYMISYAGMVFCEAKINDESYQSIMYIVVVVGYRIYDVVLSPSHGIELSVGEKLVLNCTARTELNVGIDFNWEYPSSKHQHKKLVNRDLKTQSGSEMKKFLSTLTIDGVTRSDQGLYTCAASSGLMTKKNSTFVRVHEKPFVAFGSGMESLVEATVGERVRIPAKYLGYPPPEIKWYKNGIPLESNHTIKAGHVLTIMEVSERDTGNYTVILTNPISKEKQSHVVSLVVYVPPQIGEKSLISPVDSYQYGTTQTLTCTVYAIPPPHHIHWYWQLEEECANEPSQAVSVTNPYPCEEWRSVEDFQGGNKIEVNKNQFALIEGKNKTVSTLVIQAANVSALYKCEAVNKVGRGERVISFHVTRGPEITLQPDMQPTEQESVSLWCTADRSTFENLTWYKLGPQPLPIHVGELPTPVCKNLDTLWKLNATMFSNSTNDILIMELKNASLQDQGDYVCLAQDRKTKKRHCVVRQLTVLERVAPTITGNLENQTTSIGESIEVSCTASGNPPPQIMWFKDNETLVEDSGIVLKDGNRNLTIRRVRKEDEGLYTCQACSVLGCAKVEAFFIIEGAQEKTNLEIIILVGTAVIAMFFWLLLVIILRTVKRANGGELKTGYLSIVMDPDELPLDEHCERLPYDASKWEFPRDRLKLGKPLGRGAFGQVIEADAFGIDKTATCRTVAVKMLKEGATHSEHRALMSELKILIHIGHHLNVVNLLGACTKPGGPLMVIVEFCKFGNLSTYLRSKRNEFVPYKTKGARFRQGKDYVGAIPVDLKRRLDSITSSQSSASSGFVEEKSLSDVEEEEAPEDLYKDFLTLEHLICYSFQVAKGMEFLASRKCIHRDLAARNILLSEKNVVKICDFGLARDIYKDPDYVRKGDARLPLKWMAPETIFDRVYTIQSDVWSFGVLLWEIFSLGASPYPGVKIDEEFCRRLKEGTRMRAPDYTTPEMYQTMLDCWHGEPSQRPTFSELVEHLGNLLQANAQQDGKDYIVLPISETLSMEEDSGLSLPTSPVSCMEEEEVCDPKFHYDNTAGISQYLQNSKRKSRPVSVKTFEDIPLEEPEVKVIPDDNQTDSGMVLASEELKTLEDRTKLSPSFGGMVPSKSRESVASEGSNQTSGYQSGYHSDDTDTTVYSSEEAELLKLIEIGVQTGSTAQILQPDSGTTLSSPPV
Chain of Glycogen synthase kinase-3 beta (Mus musculus) (Q9WV60 whole entry, looked up): as the sequence (P49841 whole entry) above, with T390P, T392A, A400T, T402A counted along it
Chain of Receptor tyrosine-protein kinase erbB-2 (P04626 whole entry, canonical isoform): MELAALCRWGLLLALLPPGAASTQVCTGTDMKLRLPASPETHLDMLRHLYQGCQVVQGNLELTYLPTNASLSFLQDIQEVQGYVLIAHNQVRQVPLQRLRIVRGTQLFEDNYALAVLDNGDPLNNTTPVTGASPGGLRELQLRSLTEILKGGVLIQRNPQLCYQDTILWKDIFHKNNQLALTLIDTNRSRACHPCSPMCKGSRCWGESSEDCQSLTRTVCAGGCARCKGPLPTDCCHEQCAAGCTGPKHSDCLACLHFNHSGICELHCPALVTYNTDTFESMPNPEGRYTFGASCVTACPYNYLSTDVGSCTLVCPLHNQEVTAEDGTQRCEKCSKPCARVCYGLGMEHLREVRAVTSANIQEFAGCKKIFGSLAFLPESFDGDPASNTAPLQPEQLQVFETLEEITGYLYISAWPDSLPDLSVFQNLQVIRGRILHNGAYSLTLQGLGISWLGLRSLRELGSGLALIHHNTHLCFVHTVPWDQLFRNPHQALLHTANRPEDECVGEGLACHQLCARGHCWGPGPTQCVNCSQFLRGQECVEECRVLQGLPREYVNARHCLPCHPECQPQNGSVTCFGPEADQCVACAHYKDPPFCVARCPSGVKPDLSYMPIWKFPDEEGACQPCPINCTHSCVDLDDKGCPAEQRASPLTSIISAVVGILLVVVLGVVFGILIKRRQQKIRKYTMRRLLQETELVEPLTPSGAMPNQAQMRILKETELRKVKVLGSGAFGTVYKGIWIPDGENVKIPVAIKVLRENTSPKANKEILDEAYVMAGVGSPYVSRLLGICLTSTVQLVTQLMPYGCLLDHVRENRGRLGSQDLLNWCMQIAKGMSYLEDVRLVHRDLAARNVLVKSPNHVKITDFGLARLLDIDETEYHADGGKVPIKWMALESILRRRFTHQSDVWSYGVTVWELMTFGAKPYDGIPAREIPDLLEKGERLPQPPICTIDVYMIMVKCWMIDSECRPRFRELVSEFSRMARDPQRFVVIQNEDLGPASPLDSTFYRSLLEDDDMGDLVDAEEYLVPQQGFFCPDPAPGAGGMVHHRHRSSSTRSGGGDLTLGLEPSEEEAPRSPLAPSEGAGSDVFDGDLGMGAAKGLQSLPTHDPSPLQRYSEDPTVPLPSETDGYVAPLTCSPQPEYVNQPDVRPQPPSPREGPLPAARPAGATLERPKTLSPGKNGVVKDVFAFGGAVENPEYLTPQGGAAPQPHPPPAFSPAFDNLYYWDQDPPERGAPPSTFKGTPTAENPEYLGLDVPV
Chain of Cdk5-Cdk5r1 complex (Mus musculus) (P49615 whole entry, looked up): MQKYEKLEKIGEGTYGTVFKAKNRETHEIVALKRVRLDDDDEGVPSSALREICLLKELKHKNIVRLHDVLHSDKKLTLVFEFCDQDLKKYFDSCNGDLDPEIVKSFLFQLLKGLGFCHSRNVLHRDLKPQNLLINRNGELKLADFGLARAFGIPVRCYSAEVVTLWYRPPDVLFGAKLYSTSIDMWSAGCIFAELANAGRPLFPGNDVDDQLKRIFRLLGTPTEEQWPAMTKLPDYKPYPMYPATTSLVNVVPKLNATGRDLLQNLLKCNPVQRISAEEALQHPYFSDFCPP
Chain of Cdk5-Cdk5r1 complex (Mus musculus) (P61809 whole entry, looked up): as the sequence (Q15078 whole entry, further chain) above, with V68A, N76S, T79A, G121V, V133I counted along it

Ki [1]	Ki [2]	Ki [3]	Ki [4]	Ki [5]	Structure (SMILES)	other results
> 1000 µM	> 1000 µM	> 1000 µM	> 1000 µM	> 1000 µM	COc1ccc2oc3ncc(OC)c(-c4ccccc4)c3c2c1	
0.7 µM	0.01 µM	0.07 µM			Oc1cnc2oc3c4ccccc4c(O)cc3c2c1-c1ccccc1	
0.09 µM	1.6 µM	2.1 µM			Oc1cc2c(oc3ncc(OCc4ccccc4)c(-c4ccccc4)c32)c2ccccc12	
0.01 µM	0.02 µM	0.11 µM	18.5 µM	0.6 µM	Oc1ccc2oc3ncc(O)c(-c4ccccc4)c3c2c1	Activity (N2a [6]): Non-toxic; Ki [7]: > 1 mM; Activity (N2a [8]): Non-toxic; inhibition [9]: Active; inhibition [10]: Active; Ki [11]: > 1 mM; Ki (Wee1-like protein kinase): > 1 mM; Ki (Angiopoietin-1 receptor): > 1 mM; Ki [12]: > 1 mM; Ki [13]: > 1 mM; Ki (CDK6/cyclin D1): 773 µM; Ki [14]: > 1 mM; Ki [15]: > 1 mM; Ki [16]: > 1 mM
> 1000 µM	0.02 µM	26.1 µM	> 1000 µM	> 1000 µM	COc1ccc2oc3ncc(OCc4ccccc4)c(-c4ccccc4)c3c2c1	
1.3 µM	5.8 µM	25.3 µM			Cc1cc2oc3ncc(OCc4ccccc4)c(-c4ccccc4)c3c2cc1O	
2.3 µM	5.8 µM	> 1000 µM	36.6 µM	6.4 µM	Oc1ccc2oc3ncc(OCc4ccccc4)c(-c4ccccc4)c3c2c1	
> 1000 µM	> 1000 µM	> 1000 µM	144 µM	> 1000 µM	COc1ccc2oc3ncc(O)c(-c4ccccc4)c3c2c1	

Structure (SMILES)	Ki [1]	Ki [2]	Ki [3]	Ki [4]	Ki [5]	other results
COc1cnc2oc3ccc(O)cc3c2c1-c1ccccc1	5.3 µM	14.8 µM	> 1000 µM	93.6 µM	24 µM	
